Test system: MS2 coat protein
Assay: apparent Kd, MS2 coat protein; higher = weaker binding; RNA-MaP array; FMN 200 µM where present
Summary of the method: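 Binding was read on Illumina sequencing-chip clusters where stalled E. coli RNA polymerase had transcribed each design. A titration of SNAP-549-labelled MS2 coat protein began at 0.7 or 1.5 nM and doubled to 3 µM, once without ligand and once with constant ligand, in 100 mM Tris-HCl pH 7.5, 80 mM KCl, 4 mM MgCl2, BSA, DTT, yeast tRNA and Tween-20. The apparent Kd is the median of filtered per-cluster binding-curve fits, based on green signal normalised to red-channel RNA signal and control-cluster median Fmax.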

[1] = designed as: ON switch for flavin mononucleotide, no ligand
[2] = ligand present: flavin mononucleotide, designed as: ON switch for flavin mononucleotide
[3] = designed as: OFF switch for flavin mononucleotide, no ligand
[4] = ligand present: flavin mononucleotide, designed as: OFF switch for flavin mononucleotide

Row | Sequence | apparent Kd [1] [µM] | apparent Kd [2] [µM] | apparent Kd [3] [µM] | apparent Kd [4] [µM]
1 | GAUUGAACCCAGAAGGCAUGAUCCACAUGAGGAUCACCCAUGUCGGUGAUGAGGAUAUGGCAUCGUCGCGCAGGGCACUAAUGA | 0.59 | 0.119 | – | –
2 | GAUGAUCGGUGAGGAUAUUUUAUAACGUUUUUGAAAGAAGGCACUGACAUGAGGAUCACCCAUGUGAGUCCUCAUCUUGAAAUA | – | – | 0.018 | 0.0356
3 | CCCAUCAGAGGAUAUACAUGAGGAUCACCCAUGUCAAUCGAACGGGAUGGGAGGUUAGGUAGAAGGUUGUGGAA | – | – | 0.0152 | 0.0169
4 | AGACCCAUGACAUGACAUGACAUGAGGAUCACCCAUGUUUACAAGGAUAUGUUGAUGAAACAUCAACAGAAGGUGUAAUGGGCU | – | – | 0.0209 | 0.0731
5 | AUUAUUUAAGUCAGGAUAUCGUAUUUAUUUAAAUACGAGAAGGGACAUGAGGAUCACCCAUGUAAUAAAUUUUU | – | – | 0.0169 | 0.0229
6 | UGGCUACAUGAGGAUCACCCAUGUCAGGAUAUGCCGUCGGCUUGCGUUCGUCGUUUGGGUAGAAGGGACUGCGG | – | – | 0.0831 | 0.0915
7 | UUUCCGCGAGGAUAUGCGGGUUGUGCUUUUCAUUUUUUAUAACAUGAGGAUCACCCAUGUAGAAGGUGCUUCUG | – | – | 0.0787 | 0.0716
8 | UGAACUUCAGAGAAGGUCGAAUCACAACGGUUCGAAGGAUAUCUGGAAACAUGAGGAUCACCCAUGUAACCGGGUGGAUGUCCU | – | – | 0.0562 | 0.242
9 | GGGAGUGGAGGGAAUAACAUGAGGAUCACCCAUGUAUGGGAGAGAAGGCAGGUCGGAGGGCGAUCUGAGGAUAUUUAGACUCUU | 0.00899 | 0.00808 | – | –
10 | GGCUCAUUUACAUUAAUGUGCUGACAGGAUAUCCACGGCGGUUCCUACAUGAGGAUCACCCAUGUGGAGAAGGGUCGCUAAUGG | – | – | 0.0124 | 0.0189
11 | AAACAUGUCCGAGGAUAUCUGAGAUCAUUUUCAAGAGAAGGCGGACAUGAGGAUCACCCAUGUCUCUCCUCAUCAACGCCAAAU | – | – | 0.0269 | 0.0517
12 | CCCUCACAUGAGGAUCACCCAUGUCAGGAUAUUCGAGGCGCAAAUACGCCAAAUGCAGGAAGAAGGGACGUGCC | – | – | 0.0155 | 0.0224
13 | GUGUACAGAGGAUAUACACGAGUAGUUACGAAAGUAACUACACAUGAGGAUCACCCAUGUAGAAGGCUGUACAC | – | – | 0.025 | 0.0303
14 | GGAUCGAAUGUCAGGAUAUACCACUGGAUACAGUGGUAGAAGGGACAUGAGGAUCACCCAUGUGUUAUCGAUCC | – | – | 0.0404 | 0.114
15 | AAGUUCUGUGAGAAGGCGCCCUUUGCGGUUGGGCGAGGAUAUCACAUGAGGAUCACCCAUGUCGGUGCAUCAGACAGCGUAUUU | – | – | 0.81 | 0.156
16 | GUGUACAGAGGAUAUAUAUGAGCUAGGAAACUAGCAAGAUCACAUGAGGAUCACCCAUGUAGAAGGCUGUACAC | – | – | 0.114 | 1.21
17 | GUCUCGUGAGGAUAUCAUGAUUGACUUAAUUUAUUUUAGCGUGAGAAGGCACAUGAGGAUCACCCAUGUGAUUC | – | – | 0.0195 | 0.0213
18 | GUGCCUAACUAGAAGGCAGCAUGCAAAGCAUUCUGAGGAUAUGGGUUCCGGAAACGGACAUGAGGAUCACCCAUGUGGCACAAA | 0.482 | 0.0347 | – | –
19 | AUGAGGUCAGGAUAUGCAUGGCGGGACUUGCGUCGUGGCGUGGAGAAGGGACAUGAGGAUCACCCAUGUGGAGG | – | – | 0.108 | 0.0883

Row | Sequence | apparent Kd [1] [µM] | apparent Kd [2] [µM] | apparent Kd [3] [µM] | apparent Kd [4] [µM]
20 | GGAUGACACAGUCAUCCAAUACGAACAUGAGGAUCACCCAUGUAGGAUAUGCUACUCAAAGAGUAGCAGAAGGACAUGUGCCUU | – | – | 0.0391 | 0.257
21 | CCGAGGCUAGGAUAUUGACGAUAAUACAUGAGGAUCACCCAUGUGAGUCGUGUAUGCGCGCAAGAAGGAGUAAUAA | – | – | 0.014 | 0.0176
22 | UGAUAGGACAGAGGAUAUGCGUGCUGGUGAUACUAGCAAAGUAUCGUGACAUGAGGAUCACCCAUGUAGAAGGCUGUCCUAUCU | – | – | 0.028 | 0.0684
23 | GCAGCUAUUAUUAUACAUGAGGAUCACCCAUGUUACAUGUGUAAGGAUAUUGAUGUUUAUAUAAUCAAGAAGGUACGAUGCUGC | 0.0126 | 0.00859 | – | –
24 | UUACUACAUGAGGAUCACCCAUGUCAGGAUAUUGUCUAUACUUUGGAAUAUGUGUCGAUAAGAAGGGACUAUAU | – | – | 0.0189 | 0.0215
25 | ACAUGAGGAUCACCCAUGUAUUACAUGGUUAUGUUUAUUAACAGAAGGCGAAAUUACCACUGAAUCGAGGAUAUGUAUUCUAUA | – | – | 0.0534 | 0.0451
26 | AACAUGUCAGGAUAUGUGACAUGGCUCUUCGGAGCAAGAUCACAGAAGGGACAUGAGGAUCACCCAUGUCGAUC | – | – | 0.0387 | 0.156
27 | AGUGUCAUCGAGAAGGCCUCAACAUGAGGAUCACCCAUGUUGUAAUAUGGGAGGAUAUCGAUGAUACAGCUACGUUUCGUAGCU | 0.0189 | 0.00565 | – | –
28 | UUGGACUACGUAGGAUAUGUAGGAUUUUCCUACAUGAGGAUCACCCAUGUUAGCAUGGAAGAAGGACAGAAGGACGUGGUCCAU | 0.782 | 0.0793 | – | –
29 | GUCAGCUCGUGAGGAUAUACAACACUGCUUCGGCAGUGUAUUAAGAUCACAUGAGGAUCACCCAUGUAGAAGGCCCGAGCUGAU | – | – | 0.0102 | 0.139
30 | UUAAAUCAUGUAGGAUAUGCAUGGCGAAGCUACGCAGAAGGACAUGAGGAUCACCCAUGUGCUAGCUACCGAGUUCGGUGGCAA | – | – | 0.0713 | 0.283
31 | GUACUGAAGCUUUGCUUUAGUCGUACAUGAGGAUCACCCAUGUAGGAUAUGGUAGGCAUUGCUUACUAGAAGGAUAGAGUGAUC | – | – | 0.0851 | 0.0549
32 | AAUAACAGAGGAUAUACUAUUUUAUGUGUUUGUUAUUUUAAACAUGAGGAUCACCCAUGUAGAAGGCUGAGUAA | – | – | 0.0267 | 0.0269
33 | UUAAUAAUACAAGGAUAUCAAUUGUUCUUAAGACAUACAUGAGGAUCACCCAUGUUAAUAUAUGUUGAGAAGGUGUAUUUUCAG | 0.0357 | 0.0267 | – | –
34 | AUAUAUAGUGUGAGGAUAUGCUGGUCCUUGGAUCAGCAGAAGGCACAUGAGGAUCACCCAUGUAGUUUAUUUUU | – | – | 0.0245 | 0.102
35 | UUCCUGUCAGGAUAUGACUAGAUGCACGAAAGUGUGUUUACUUAGAAGGGACAUGAGGAUCACCCAUGUAGUCC | – | – | 0.0359 | 0.0333
36 | AUCUUGAGAGGAUAUACAUGAGGAUCACCCAUGUUGCUAACACCAUGCGCUCAUUUACGUAGAAGGCUCAUCCG | – | – | 0.0211 | 0.0404
37 | UAUGAAUAGCAAGGAUAUUGAUAACAUGAGGAUCACCCAUGUAAUUGAUCGAGUUAGAUCAGUUACAAGAAGGUGCAAUUGAUU | 0.053 | 0.557 | – | –
38 | AUUAUUGGCUAAGGAUAUGGAUACAUGAGGAUCACCCAUGUAUUUUUUGUGAUCAUAUAAAUGAUCCAGAAGGUAGCUGUUUAU | – | – | 0.0231 | 0.0701

Row | Sequence | apparent Kd [1] [µM] | apparent Kd [2] [µM] | apparent Kd [3] [µM] | apparent Kd [4] [µM]
39 | AAAUCGGCAGGAUAUACAUGAAAAUUAAAAAAAAAAAAAAAACAUGAGGAUCACCCAUGUAGAAGGGUCAAAAA | – | – | 0.0889 | 0.0892
40 | UCGAUGCUAGGAUAUACGUAUAAAACCACCGUAGAGUCCUCACAUGAGGAUCACCCAUGUAGAAGGAGCAUCUA | – | – | 0.0173 | 0.0234
41 | GGUGCGUUUGUGAGGAUAUGCUGGUCCUUGGCUCAGCAGAAGGCACAUGAGGAUCACCCAUGUGGUGUCGUACC | – | – | 0.294 | 0.0418
42 | AUUUUACAUGAGGAUCACCCAUGUUUUGGCGGGUCAGGAUAUAGAUCGGAUGAGUUCUGGCUAGAAGGGACAUGUA | 0.054 | 0.106 | – | –
43 | GCCGGAUUUGUGAGGAUAUACCUAUGGAUACAUAGGUAGAAGGCACAUGAGGAUCACCCAUGUACCUCACCGGC | – | – | 0.0167 | 0.0692
44 | AAAUACGUUUCGUAGCAGUGUCAUCGAGAAGGCCCUGACAUGAGGAUCACCCAUGUUGUUACAUGGGAGGAUAUCGAUGAUAAA | 0.0162 | 0.00552 | – | –
45 | GUAAUACAUGAGGAUCACCCAUGUCAAUGUAGUCGAGGAUAUGGGUAGCUAUGAGGCUUACUAGAAGGCGACGAGC | 0.21 | 0.0393 | – | –
46 | GGUUGGCGAGGAUAUACAUGAGGAUCACCCAUGUGGUCCUGUGGCUGGUCUUGCCUUUGUAGAAGGCGCGGGUC | – | – | 0.105 | 0.111
47 | UACAUGAGGAUCACCCAUGUUUUGUCGUGUAUGGUAUUUAUCUAGGAUAUCAAUUUAAUUAUUUAUGAGAAGGAGAAUAUUAAU | – | – | 0.0396 | 0.0331
48 | AUAAAUCAUGUAGGAUAUGCGUGGCGAAGCUAUGCAGAAGGACAUGAGGAUCACCCAUGUCUUUCCGUCUGCGUACAGACGGGA | – | – | 0.0309 | 0.225
49 | GCCGACCAGAAGUCGGUACGGAGGAGAAGGCGCCUCCUGGGUCCACAUGAGGAUCACCCAUGUGGCGAGGAUAUCCUCAGUUUU | – | – | 0.0164 | 0.126
50 | CCAGAUAUGUGAGGAUAUAGAGUGGAAUACACUCUAGAAGGUAUGUGAGAACAUGAGGAUCACCCAUGUCAUUGAUUAUCUGGA | 0.0247 | 0.0246 | – | –
51 | GUGGUCAGACAUGAGGAUCACCCAUGUGGAAUAAAUAACAACUAGGAUAUGUAAUAUAGGAUAUAACAGAAGGAGUGAUUGGUG | 0.168 | 0.138 | – | –
52 | GGUUAUUGCAAGGAUAUGCUAUUAUUUUAUUUUGCAGAAGGUGCAACAUGAGGAUCACCCAUGUUGGAGGGUUU | – | – | 0.0215 | 0.0411
53 | UUGGACGUCGUAUGAUAUGUAGGAUAUUCCUACAUGAGGAUCACCCAUGUUGACAUGGAAGAAGGACAGAAGGACGAUGUCCAU | 0.192 | 0.00674 | – | –
54 | UUAAUGUGAGGAUAUCAGGUGUGCUAGCGUACUGGUACAUCUGAGAAGGCACAUGAGGAUCACCCAUGUUCCUU | – | – | 0.0164 | 0.0553
55 | AGUAAGAUGCAGAAGGUGCCAGCGAGAGCUGCACAUGAGGAUCACCCAUGUUGUCGGUGACGACGCAAGGAUAUGCAUCUUACA | 0.0245 | 0.00687 | – | –
56 | AGGGCAACAGGAUAUCAUACAAUCUACAUGAGGAUCACCCAUGUGCCUCUUUUCAUACUGUGAGAAGGGUUGUCGG | – | – | 0.0648 | 0.0638

Source: the EternaBench riboswitch data
